Shown are actives, neighbours in structure and some others; about 3.7% of the full set was active somewhere.
KCNK9 block: inhibitors of human KCNK9 two-pore domain potassium channel; actives 1.2% (n = 310,000); HEK293 KCNK9, FluxOR thallium flux fluorescence; hits give low values; B-score at 10 µM; Q9NPC2;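 active means ratio B-score over 3 SD below the library mean, with starting fluorescence within 5 SD of its mean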;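 further: negative B-score means less thallium flux so channel inhibition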
Target sequence (Q9NPC2 whole entry, looked up, the tested form may be a part): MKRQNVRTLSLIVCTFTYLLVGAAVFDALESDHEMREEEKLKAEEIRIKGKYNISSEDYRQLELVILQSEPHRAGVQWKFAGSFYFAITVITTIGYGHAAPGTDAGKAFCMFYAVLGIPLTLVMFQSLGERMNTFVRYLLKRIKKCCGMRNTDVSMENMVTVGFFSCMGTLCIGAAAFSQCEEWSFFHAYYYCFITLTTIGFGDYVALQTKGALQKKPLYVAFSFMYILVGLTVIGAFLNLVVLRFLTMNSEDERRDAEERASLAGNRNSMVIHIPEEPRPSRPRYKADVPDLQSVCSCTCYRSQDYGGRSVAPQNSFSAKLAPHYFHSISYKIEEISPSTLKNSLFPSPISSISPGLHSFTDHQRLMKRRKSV
KCNQ1 act: human KCNQ1 channel potentiation or activation; B-score at 10 µM; P51787; actives 0.35% (n = 310,000); CHO-K1 KCNQ1, thallium flux FluxOR fluorescence; hits give high values;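 active means fluorescence ratio B-score, a plate-corrected score, at least three library SD, with initial intensity B-score within 5 SD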
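Assay system: stable KCNQ1 CHO-K1 line; medium: assay buffer, equal DMSO in all wells; timing: 90 min dye loading and 20 min compound exposure, both at room temperature; technique: kinetic FluxOR thallium fluorescence, 10-s 1-Hz baseline, 110-s post-stimulus read; read-out basis: B score of baseline-normalized fluorescence ratio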
KCNK3 block: human KCNK3 channel inhibition, primary screen; CHO-KCNK3 thallium flux, FluxOR fluorescence; hits give low values; B-score at 10 µM; actives 0.84% (n = 340,000);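 active means B-score under library mean minus 4 SD, starting fluorescence ratio at most library mean plus 5 SD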;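 further: more negative B-score means stronger inhibition of thallium flux through KCNK3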
KCNQ1 inh: human KCNQ1 channel inhibition. B-score at 10 µM. CHO-K1 KCNQ1, FluxOR thallium flux fluorescence; hits give high values. actives 1.3% (n = 310,000). P51787;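 active means compounds whose thallium flux B-score, printed positive for inhibition, exceeds three library SD while starting fluorescence stays within three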;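 further: channel opened by potassium depolarization with thallium stimulus after 20 min compound exposure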
hERG protect: compounds protecting human hERG from proarrhythmic drug block. Q12809. CHO-hERG, FluxOR thallium flux, dofetilide IC70 present. activation (rescue from dofetilide block), less the hit threshold, % at 10 µM. actives 0.51% (n = 310,000). AID 1511;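 active means activation above the mean of controls blocked by dofetilide plus 5 SD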;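 further: thallium influx through hERG after potassium depolarization seen as dye fluorescence rise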
Kir21 block: Kir2.1 (mouse) channel inhibition | P35561 | HEK293-Kir2.1, FluxOR thallium flux fluorescence; hits give low values | B-score at 10 µM | actives 0.85% (n = 310,000);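 active means fluorescence ratio B-score at or below minus 3 SD of library scores, with starting-brightness B-score within 2 SD, cut at about -4.2 in these data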;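 further: channel flux triggered by added potassium and thallium sulfate stimulus; B-score of peak minus minimum fluorescence over baseline after thallium stimulus; more negative B-score means stronger Kir2.1 block with less thallium influx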
KCNK9 inh conf: human KCNK9 inhibitor confirmation; shares compounds with KCNK9 block; AID 492992; actives 43% (n = 4,900); inhibition, % at 10 µM; HEK293 KCNK9 cells, FluxOR thallium flux fluorescence;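 active means thallium signal inhibited by more than 5 SD of the compound-free buffer control wells, on both duplicate plates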;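 further: 0% = assay buffer control wells without compound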
Kir21 sel: selectivity of KCNK9 modulators against mouse Kir2.1; shares compounds with KCNK9 block; Kir2.1 cells, FluxOR thallium flux fluorescence; inhibition, % at 10 µM; actives 4% (n = 4,900);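 active means thallium signal drop more than 5 SD beyond the mean of the no-compound control wells, seen in both duplicate plates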;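 further: signal is fluorescence rise after thallium addition divided by baseline fluorescence; plate controls were assay buffer only for no effect and full block by chlorpromazine control for full effect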
HEK293 Tl ctr: non-induced cell nonspecific activity of KCNK9 modulators | non-induced KCNK9-HEK293, FluxOR thallium flux | actives 40% (n = 4,900) | shares compounds with KCNK9 block | inhibition, % at 10 µM;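 active means thallium signal drop beyond 5 SD of the untreated control mean, on both duplicate plates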;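 further: plate controls were buffer only IC0 wells for no effect and SID17386958 at its maximal inhibitory level for full effect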
* hit, by the source's call.

COc1cccc(C(=O)Nc2cc(Cl)c(O)c(Cl)c2)c1 was read as KCNK9 block inactive, KCNQ1 act inactive, KCNK3 block inactive, KCNQ1 inh inactive, hERG protect -5 and Kir21 block 1.2.
`CC(=O)NC(c1ccc(C(C)C)cc1)c1c(O)ccc2ccccc12` (stereo unspecified) gave KCNK9 block inactive, KCNQ1 act inactive, KCNK3 block inactive, KCNQ1 inh inactive, hERG protect -2 and Kir21 block -0.5.
For COc1ccc(C(=O)C2CCCN(C(=O)c3cccnc3OC)C2)c(C)c1 (stereo unspecified) the results were KCNK9 block inactive, KCNQ1 act inactive, KCNK3 block inactive, KCNQ1 inh inactive, hERG protect -12, Kir21 block 2.5, KCNK9 inh conf inactive, Kir21 sel inactive and HEK293 Tl ctr inactive.
For Cc1ccc(SCCN2CCC(C(C)(C)C)CCC2=O)cc1 (stereo unspecified) the results were KCNK9 block inactive, KCNQ1 act inactive, KCNK3 block inactive, KCNQ1 inh inactive, hERG protect -9, Kir21 block -0.68, KCNK9 inh conf inactive, Kir21 sel inactive and HEK293 Tl ctr inactive.
For Cc1sc2ncnc(N3CCC(C(=O)Nc4ccccc4C(C)(C)C)CC3)c2c1C the results were KCNK9 block inactive, KCNQ1 act inactive, KCNK3 block inactive, KCNQ1 inh inactive, hERG protect -11 and Kir21 block 0.46.
For Cc1ccc(-n2nc3c(c2NC(=O)c2ccc4c(c2)OCO4)CS(=O)C3)c(C)c1 (stereo unspecified) the results were KCNK9 block inactive, KCNQ1 act inactive, KCNK3 block inactive, KCNQ1 inh inactive, hERG protect -8 and Kir21 block -0.28.
`CN(C)c1ccc(C2C3CCCc4ccccc4C3=NN2C)cc1` (stereo unspecified) gave KCNK9 block inactive, KCNQ1 act inactive, KCNK3 block inactive, KCNQ1 inh inactive, hERG protect -10, Kir21 block -0.4, KCNK9 inh conf inactive, Kir21 sel inactive and HEK293 Tl ctr inactive.
CCN(CC)S(=O)(=O)c1ccc(O)c(NS(=O)(=O)c2ccccc2F)c1 was read as KCNK9 block inactive, KCNQ1 act inactive, KCNK3 block inactive, KCNQ1 inh inactive, hERG protect -6 and Kir21 block -0.91.
C=CCC1NS(=O)(=O)OC(CCc2ccccc2)C1O (stereo unspecified) was read as KCNK9 block inactive, KCNQ1 act inactive, KCNK3 block inactive, KCNQ1 inh inactive, hERG protect -2 and Kir21 block 0.01.
Screening O=S(=O)(c1ccccc1Oc1ccc(Cl)cc1Cl)N1CCCCC1 returned KCNK9 block -9.9*, KCNQ1 act inactive, KCNK3 block inactive, KCNQ1 inh inactive, hERG protect -8, Kir21 block 0.49, KCNK9 inh conf 45%*, Kir21 sel inactive and HEK293 Tl ctr inactive.
Screening CCC(C)(C)NC(=O)CN(CC1CCCO1)C(=O)CNS(=O)(=O)c1ccccc1 (stereo unspecified) returned KCNK9 block inactive, KCNQ1 act inactive, KCNK3 block inactive, KCNQ1 inh inactive, hERG protect -6 and Kir21 block 0.02.
For O=C(c1ccc(COc2ccccc2Br)o1)N1N=C(C(F)F)CC1(O)C(F)F (stereo unspecified) the results were KCNK9 block inactive, KCNQ1 act inactive, KCNK3 block inactive, KCNQ1 inh inactive, hERG protect -4 and Kir21 block -0.34.
Cc1ccc(CS(=O)(=O)CC(C)(O)c2ccccc2)cc1 (stereo unspecified) was read as KCNK9 block inactive, KCNQ1 act inactive, KCNK3 block inactive, KCNQ1 inh inactive, hERG protect 0 and Kir21 block 0.88.
